According to ChEMBL document CHEMBL1125694, “Fluorinated sugar analogues of potential anti-HIV-1 nucleosides” (J Med Chem, 1991):
Active and inactive are the calls of the source. The rule behind the calls is not given here.

Assays:
Type in all cases: functional, cell-based
H9 [1] = assay: Anti-HIV activity in H9 cell line; Not active; settings: Homo sapiens
HL-60 [2] = assay: Inhibition of human promyelocytic leukemic cell (HL-60) trypan blue exclusion assay
Method in brief: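 HL-60 growth inhibition by trypan blue exclusion, five or six concentrations per nucleoside, in duplicate. Median inhibitory concentration (IC50) derived.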

HL-60 [3] = assay: Inhibition of human promyelocytic leukemic cell (HL-60) by […]-microculture tetrazolium assay
Method in brief: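 HL-60 cells exposed 4 days to five or six concentrations of each nucleoside, in duplicate. Then PMS-XTT mixture (0.075 mM PMS with 1 mg/mL XTT) added for 6 h at 37 °C. Absorbance at 450 and 630 nm. Median inhibitory concentration (IC50) derived.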

MT4 = assay: Compound was tested for anti-HIV activity in MT-4 cell line; Not active; settings: Homo sapiens
H9 [4] = assay: Compound was tested for anti-HIV activity in H9 cell line; Not active; settings: Homo sapiens
H9 [5] = assay: Compound was tested for anti-HIV activity in H9 cell line; Active; settings: Homo sapiens

Row | Structure (SMILES) | IC50 (HL-60 [2]) [µM] | IC50 (HL-60 [3]) [µM] | Activity (H9 [1]) | Activity (MT4) | Activity (H9 [4]) | Activity (H9 [5])
1 | Cc1cn([C@@H]2O[C@H](COC(c3ccccc3)(c3ccccc3)c3ccccc3)[C@@H](OS(C)(=O)=O)[C@H]2OS(C)(=O)=O)c(=O)[nH]c1=O | > 1000 | > 1000 | inactive | – | – | –
2 | Cc1cn([C@@H]2O[C@H](COC(=O)c3ccccc3)[C@@H](OS(C)(=O)=O)[C@@H]2F)c(=O)[nH]c1=O | > 1000 | > 1000 | inactive | – | – | –
3 | Cc1cn(C2OC(COC(c3ccccc3)(c3ccccc3)c3ccccc3)CC2F)c(=O)nc1-n1cncn1 (centres undefined) | > 1000 | > 1000 | inactive | – | – | –
4 | Cc1cn(C2OC(COC(=O)c3ccccc3)C(F)C2F)c(=O)[nH]c1=S (centres undefined) | > 1000 | > 1000 | inactive | – | – | –
5 | Cc1cn2c(nc1=O)O[C@H]1[C@H](OC(=S)n3ccnc3)[C@@H](COC(c3ccccc3)(c3ccccc3)c3ccccc3)O[C@H]12 | > 1000 | > 1000 | inactive | – | – | –
6 | Cc1cn(C2OC(COC(c3ccccc3)(c3ccccc3)c3ccccc3)C(F)C2O)c(=O)[nH]c1=O (centres undefined) | > 1000 | > 1000 | inactive | – | – | –
7 | Cc1cn([C@@H]2O[C@H](COC(=O)c3ccccc3)[C@@H](O)[C@@H]2F)c(=O)[nH]c1=O | > 1000 | > 1000 | inactive | – | – | –
8 | Cc1cn([C@@H]2O[C@H](COC(c3ccccc3)(c3ccccc3)c3ccccc3)C[C@H]2F)c(=O)[nH]c1=O | > 1000 | > 1000 | inactive | – | – | –
9 | Cc1cn(C2OC(COC(c3ccccc3)(c3ccccc3)c3ccccc3)C(F)C2F)c(=O)[nH]c1=O (centres undefined) | > 1000 | > 1000 | inactive | – | – | –
10 | Cc1cn(C2OC(COC(c3ccccc3)(c3ccccc3)c3ccccc3)C(F)C2N=[N+]=[N-])c(=O)[nH]c1=O (centres undefined) | > 1000 | > 1000 | inactive | – | – | –
11 | Cc1cn([C@@H]2O[C@H](CO)[C@@H](N=[N+]=[N-])[C@@H]2F)c(=O)[nH]c1=O | – | – | inactive | inactive | – | –
12 | Cc1cn([C@@H]2O[C@H](CO)[C@@H](F)[C@H]2N=[N+]=[N-])c(=O)[nH]c1=O | > 1000 | > 1000 | inactive | – | – | –
13 | Cc1cn(C2OC(COC(=O)c3ccccc3)C(F)C2F)c(=O)[nH]c1=O (centres undefined) | > 1000 | > 1000 | inactive | – | – | –
14 | Cc1cn([C@@H]2O[C@H](COC(c3ccccc3)(c3ccccc3)c3ccccc3)[C@@H](OS(C)(=O)=O)[C@@H]2F)c(=O)[nH]c1=O | > 1000 | > 1000 | inactive | – | – | –
15 | Cc1cn([C@@H]2O[C@H](COC(c3ccccc3)(c3ccccc3)c3ccccc3)[C@@H]3O[C@@H]32)c(=O)[nH]c1=O | > 1000 | > 1000 | inactive | – | – | –
16 | Cc1cn(C2OC(COC(c3ccccc3)(c3ccccc3)c3ccccc3)CC2F)c(=O)nc1N (centres undefined) | > 1000 | > 1000 | inactive | – | – | –
17 | Cc1cn(C2OC(COC(c3ccccc3)(c3ccccc3)c3ccccc3)CC2O)c(=O)[nH]c1=O (centres undefined) | > 1000 | > 1000 | inactive | – | – | –
18 | Cc1cn([C@@H]2O[C@H](CO)[C@@H](OC(c3ccccc3)(c3ccccc3)c3ccccc3)[C@H]2OC(c2ccccc2)(c2ccccc2)c2ccccc2)c(=O)[nH]c1=O | > 1000 | > 1000 | – | – | inactive | –
19 | Cc1cn2c(nc1=O)O[C@H]1[C@H](O)[C@@H](COC(c3ccccc3)(c3ccccc3)c3ccccc3)O[C@H]12 | > 1000 | > 1000 | inactive | – | – | –
20 | Cc1cn([C@@H]2O[C@H](COC(c3ccccc3)(c3ccccc3)c3ccccc3)[C@H](O)[C@H]2F)c(=O)[nH]c1=O | > 1000 | > 1000 | inactive | – | – | –
21 | Cc1cn([C@H]2C[C@H](F)[C@@H](CO)O2)c(=O)[nH]c1=O | – | – | – | – | – | Active
22 | Cc1cn2c(nc1=O)O[C@@H]1[C@H](F)[C@H]2O[C@@H]1COC(c1ccccc1)(c1ccccc1)c1ccccc1 | > 1000 | > 1000 | inactive | – | – | –
23 | Cc1cn([C@@H]2O[C@H](COC(c3ccccc3)(c3ccccc3)c3ccccc3)[C@H](O)[C@H]2N=[N+]=[N-])c(=O)[nH]c1=O | > 1000 | > 1000 | inactive | – | – | –
24 | Nc1ccn([C@@H]2O[C@H](CO)C[C@@H]2F)c(=O)n1 | – | – | – | – | – | Active
25 | Cc1cn(C2OC(COC(c3ccccc3)(c3ccccc3)c3ccccc3)C(N=[N+]=[N-])C2F)c(=O)[nH]c1=O (centres undefined) | > 1000 | > 1000 | inactive | – | – | –
26 | Cc1cn(C2OC(COC(c3ccccc3)(c3ccccc3)c3ccccc3)C(N=[N+]=[N-])C2O)c(=O)[nH]c1=O (centres undefined) | > 1000 | > 1000 | inactive | – | – | –

Now from value to molecule, other results behind:

Row | IC50 (HL-60 [2]) [µM] | IC50 (HL-60 [3]) [µM] | Structure (SMILES) | Activity (H9 [1]) | Activity (MT4) | Activity (H9 [4]) | Activity (H9 [5])
27 | > 1000 | > 1000 | Cc1cn2c(nc1=O)O[C@@H]1C[C@H]2O[C@@H]1CO | inactive | – | – | –
28 | > 1000 | > 1000 | Cc1cn2c(nc1=O)OC1CC(COC(c3ccccc3)(c3ccccc3)c3ccccc3)OC12 (centres undefined) | inactive | – | – | –
29 | > 1000 | > 1000 | Cc1cn([C@@H]2O[C@H](CO)C=C2F)c(=O)[nH]c1=O | inactive | – | – | –
30 | > 1000 | > 1000 | Cc1cn([C@@H]2O[C@H](CO)[C@@H](O)[C@@H]2F)c(=O)[nH]c1=O [5-METHYL-2'-FLUOROARAURACIL] | inactive | – | – | –
31 | > 1000 | > 1000 | CC(=O)OCC1OC(n2cc(C)c(=O)[nH]c2=O)CC1F (centres undefined) | inactive | – | – | –
32 | > 1000 | > 1000 | Cc1cn([C@H]2C[C@H](OS(C)(=O)=O)[C@@H](COS(C)(=O)=O)O2)c(=O)[nH]c1=O | inactive | – | – | –
33 | > 1000 | > 1000 | Cc1cn([C@@H]2O[C@H](CO)C[C@H]2F)c(=O)[nH]c1=O | inactive | – | – | –
34 | > 1000 | > 1000 | Cc1cn2c(nc1=O)O[C@@H]1[C@H](F)[C@H]2O[C@@H]1COC(=O)c1ccccc1 | inactive | – | – | –
35 | > 1000 | > 1000 | Cc1cn([C@@H]2O[C@H](CO)[C@@H](F)[C@H]2F)c(=O)[nH]c1=O | inactive | – | – | –
36 | > 1000 | > 1000 | Cc1cn([C@@H]2O[C@H](CO)C[C@H]2F)c(=O)nc1N | inactive | – | – | –
37 | > 1000 | > 1000 | Cc1cn(C2CC(F)C(COS(C)(=O)=O)O2)c(=O)[nH]c1=O (centres undefined) | inactive | – | – | –
38 | > 1000 | > 1000 | Cc1cn2c(nc1=O)O[C@@H]1C[C@H]2O[C@@H]1COS(C)(=O)=O | inactive | – | – | –
39 | > 1000 | > 1000 | Cc1cn([C@@H]2O[C@H](CO)[C@@H](F)[C@@H]2F)c(=O)[nH]c1=O | inactive | – | – | –
40 | > 1000 | > 1000 | Cc1cn([C@@H]2O[C@H](CO)[C@@H](O)[C@@H]2O)c(=O)[nH]c1=O | inactive | – | – | –
41 | > 1000 | > 1000 | Cc1cn([C@@H]2O[C@H](CO)[C@@H](N=[N+]=[N-])[C@H]2F)c(=O)[nH]c1=O | inactive | – | – | –
42 | 123 | 234 | Cc1cn(C2OC(CO)C(F)C2F)c(=O)nc1N (centres undefined) | inactive | – | – | –
43 | > 1000 | > 1000 | Cc1cn(C2OC(CO)C[C@@H]2F)c(=O)[nH]c1=O (some centres undefined) | inactive | – | – | –
